Experimental data taken from article PMC4310626 (Biochemistry, 2014).
Read-outs that look alike come from different tables or passages of the source.

Assays:
[1] = molecular target: E. coli NDH-1 NuoD mutant G225A (Escherichia coli, UniProt P0AFD4+P33599, G225A); assay: Inhibition of dNADH oxidase activity, NuoD mutant G225A; assay type: biochemical
How it was run: (§1)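 Inverted membrane vesicles came from chromosomal NuoD-segment mutant or wild-type E. coli, grown overnight at 37 °C in Terrific Broth and disrupted by sonication and French press. The assay used 80 μg protein/mL in 10 mM potassium phosphate (pH 7.0) with 1 mM EDTA, no KCN and no added acceptor, at 30 °C. After 1 min preincubation with test compound, 150 μM dNADH was added. A340 was followed (ε 6.22 mM⁻¹ cm⁻¹), and IC50 was taken as the concentration giving 50% inhibition.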

[2] = molecular target: E. coli NDH-1 NuoD mutant Y273F (Escherichia coli, UniProt P0AFD4+P33599, Y273F); assay: Inhibition of dNADH oxidase activity, NuoD mutant Y273F; assay type: biochemical
Chain of E. coli NDH-1 NuoD mutant Y273F (P33599 whole entry Y273F): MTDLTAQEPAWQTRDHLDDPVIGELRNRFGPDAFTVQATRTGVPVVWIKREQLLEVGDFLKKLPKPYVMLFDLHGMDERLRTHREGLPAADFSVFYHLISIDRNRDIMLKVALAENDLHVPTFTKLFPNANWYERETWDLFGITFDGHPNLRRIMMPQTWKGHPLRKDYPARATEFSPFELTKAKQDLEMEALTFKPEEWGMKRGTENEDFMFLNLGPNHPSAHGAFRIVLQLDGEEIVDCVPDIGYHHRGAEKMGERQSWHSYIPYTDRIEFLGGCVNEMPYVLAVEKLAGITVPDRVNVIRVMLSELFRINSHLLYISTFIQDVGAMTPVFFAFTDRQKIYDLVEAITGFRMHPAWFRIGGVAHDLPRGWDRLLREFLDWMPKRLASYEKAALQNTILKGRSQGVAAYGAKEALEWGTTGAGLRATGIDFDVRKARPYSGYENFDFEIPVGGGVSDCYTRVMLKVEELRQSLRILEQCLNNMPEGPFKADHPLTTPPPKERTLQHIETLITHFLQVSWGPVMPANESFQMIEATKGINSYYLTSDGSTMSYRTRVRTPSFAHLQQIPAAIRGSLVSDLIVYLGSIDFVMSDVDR
Chain of E. coli NDH-1 NuoD mutant Y273F (P0AFD4 whole entry): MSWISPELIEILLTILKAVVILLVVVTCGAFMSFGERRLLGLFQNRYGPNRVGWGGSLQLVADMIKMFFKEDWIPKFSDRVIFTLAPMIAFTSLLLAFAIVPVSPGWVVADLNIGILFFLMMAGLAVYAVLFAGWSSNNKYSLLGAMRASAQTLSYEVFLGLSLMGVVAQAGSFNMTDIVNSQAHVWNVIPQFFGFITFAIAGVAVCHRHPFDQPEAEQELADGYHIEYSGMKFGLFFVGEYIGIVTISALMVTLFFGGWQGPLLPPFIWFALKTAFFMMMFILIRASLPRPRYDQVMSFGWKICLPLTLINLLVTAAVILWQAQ
Chain of E. coli NDH-1 NuoD mutant Y273F (P0AFC7 whole entry partner): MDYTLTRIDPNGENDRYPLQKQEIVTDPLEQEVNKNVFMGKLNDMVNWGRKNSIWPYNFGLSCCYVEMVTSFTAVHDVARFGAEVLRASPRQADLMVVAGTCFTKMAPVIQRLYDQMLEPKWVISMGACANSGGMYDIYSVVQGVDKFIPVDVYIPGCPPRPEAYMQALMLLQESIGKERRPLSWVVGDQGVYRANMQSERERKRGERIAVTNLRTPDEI
How it was run: as §1

[3] = molecular target: E. coli NDH-1 NuoD mutant D325A (Escherichia coli, UniProt P0AFD4+P33599, D325A); assay: Inhibition of dNADH oxidase activity, NuoD mutant D325A; assay type: biochemical
Chain of E. coli NDH-1 NuoD mutant D325A (P33599 whole entry D325A): as the sequence (P33599 whole entry Y273F) above, with F273Y, D325A counted along it
Chain of E. coli NDH-1 NuoD mutant D325A (P0AFD4 whole entry): as the sequence (P0AFD4 whole entry) above
Chain of E. coli NDH-1 NuoD mutant D325A (P0AFC7 whole entry partner): as the sequence (P0AFC7 whole entry partner) above
How it was run: as §1

[4] = molecular target: E. coli NDH-1 NuoD mutant H224R (Escherichia coli, UniProt P0AFD4+P33599, H224R); assay: Inhibition of dNADH oxidase activity, NuoD mutant H224R; assay type: biochemical; settings: read-out: app IC50, 50% inhibition of the dNADH oxidase activity
[5] = molecular target: E. coli NDH-1 NuoD mutant H315R (Escherichia coli, UniProt P0AFD4+P33599, H315R); assay: Inhibition of dNADH oxidase activity, NuoD mutant H315R; assay type: biochemical
How it was run: as §1

[6] = molecular target: E. coli NDH-1 NuoH mutant E36D (Escherichia coli, UniProt P0AFC7+P0AFD4+P33599, E36D); assay: Inhibition of dNADH oxidase activity, NuoH mutant E36D; assay type: biochemical
[7] = molecular target: E. coli NDH-1 NuoH mutant D63E (Escherichia coli, UniProt P0AFC7+P0AFD4+P33599, D63E); assay: Inhibition of dNADH oxidase activity, NuoH mutant D63E; assay type: biochemical
[8] = molecular target: T1, E. coli NDH-1 wild-type (Escherichia coli, UniProt P0AFD4+P33599); assay: Inhibition of dNADH oxidase activity in membrane vesicles, wild-type; assay type: biochemical
T1 sequence (P33599 whole entry): as the sequence (P33599 whole entry Y273F) above, with F273Y counted along it
T1 sequence (P0AFD4 whole entry): as the sequence (P0AFD4 whole entry) above
T1 sequence (P0AFC7 whole entry partner): as the sequence (P0AFC7 whole entry partner) above
How it was run: as §1

[9] = molecular target: E. coli NDH-1, other NuoD mutants (Escherichia coli, UniProt P0AFD4+P33599); assay: Inhibition of dNADH oxidase activity, other NuoD mutants; assay type: biochemical; settings: read-out: IC50 values; all other NuoD mutants (other than G225A, Y273F)
How it was run: as §1

[10] = molecular target: T1, E. coli NDH-1 wild-type; settings: read-out: IC50 value, ref [16],[55]; cited from earlier work
[11] = molecular target: E. coli NDH-1 NuoD mutant E308D (Escherichia coli, UniProt P0AFD4+P33599, E308D); assay: Inhibition of dNADH oxidase activity, NuoD mutant E308D; assay type: biochemical; settings: app IC50, 50% inhibition of the dNADH oxidase activity
How it was run: as §1

[12] = molecular target: E. coli NDH-1 NuoH mutant Q44A (Escherichia coli, UniProt P0AFC7+P0AFD4+P33599, Q44A); assay: Inhibition of dNADH oxidase activity, NuoH mutant Q44A; assay type: biochemical
[13] = molecular target: E. coli NDH-1 NuoD mutant H315A (Escherichia coli, UniProt P0AFD4+P33599, H315A); assay: Inhibition of dNADH oxidase activity, NuoD mutant H315A; assay type: biochemical
How it was run: as §1

[14] = molecular target: E. coli NDH-1 NuoH mutant P49A (Escherichia coli, UniProt P0AFC7+P0AFD4+P33599, P49A); assay: Inhibition of dNADH oxidase activity, NuoH mutant P49A; assay type: biochemical
[15] = molecular target: E. coli NDH-1 NuoD mutant D325E (Escherichia coli, UniProt P0AFD4+P33599, D325E); assay: Inhibition of dNADH oxidase activity, NuoD mutant D325E; assay type: biochemical
How it was run: as §1

[16] = molecular target: E. coli NDH-1 NuoD mutant G235V (Escherichia coli, UniProt P0AFD4+P33599, G235V); assay: Inhibition of dNADH oxidase activity, NuoD mutant G235V; assay type: biochemical
How it was run: as §1

[17] = molecular target: E. coli NDH-1 NuoD mutant G235A (Escherichia coli, UniProt P0AFD4+P33599, G235A); assay: Inhibition of dNADH oxidase activity, NuoD mutant G235A; assay type: biochemical
How it was run: as §1

[18] = molecular target: E. coli NDH-1 NuoD mutant R228A (Escherichia coli, UniProt P0AFD4+P33599, R228A); assay: Inhibition of dNADH oxidase activity, NuoD mutant R228A; assay type: biochemical; settings: app IC50, 50% inhibition of the dNADH oxidase activity
How it was run: as §1

[19] = molecular target: E. coli NDH-1 NuoD mutant R311K (Escherichia coli, UniProt P0AFD4+P33599, R311K); assay: Inhibition of dNADH oxidase activity, NuoD mutant R311K; assay type: biochemical
How it was run: as §1

[20] = molecular target: E. coli NDH-1 NuoD mutant H355A (Escherichia coli, UniProt P0AFD4+P33599, H355A); assay: Inhibition of dNADH oxidase activity, NuoD mutant H355A; assay type: biochemical
How it was run: as §1

[21] = molecular target: E. coli NDH-1 NuoD mutant R270K (Escherichia coli, UniProt P0AFD4+P33599, R270K); assay: Inhibition of dNADH oxidase activity, NuoD mutant R270K; assay type: biochemical; settings: app IC50, 50% inhibition of the dNADH oxidase activity
How it was run: as §1

[22] = molecular target: E. coli NDH-1 NuoH mutant E157K (Escherichia coli, UniProt P0AFC7+P0AFD4+P33599, E157K); assay: Inhibition of dNADH oxidase activity, NuoH mutant E157K; assay type: biochemical
[23] = molecular target: E. coli NDH-1 NuoD mutant E236A (Escherichia coli, UniProt P0AFD4+P33599, E236A); assay: Inhibition of dNADH oxidase activity, NuoD mutant E236A; assay type: biochemical
How it was run: as §1

[24] = molecular target: E. coli NDH-1 NuoH mutant K303A (Escherichia coli, UniProt P0AFC7+P0AFD4+P33599, K303A); assay: Inhibition of dNADH oxidase activity, NuoH mutant K303A; assay type: biochemical
[25] = molecular target: E. coli NDH-1 NuoD mutant G251V (Escherichia coli, UniProt P0AFD4+P33599, G251V); assay: Inhibition of dNADH oxidase activity, NuoD mutant G251V; assay type: biochemical; settings: app IC50, 50% inhibition of the dNADH oxidase activity
How it was run: as §1

[26] = molecular target: E. coli NDH-1 NuoH mutant E216A (Escherichia coli, UniProt P0AFC7+P0AFD4+P33599, E216A); assay: Inhibition of dNADH oxidase activity, NuoH mutant E216A; assay type: biochemical
[27] = molecular target: E. coli NDH-1 NuoD mutant G251A (Escherichia coli, UniProt P0AFD4+P33599, G251A); assay: Inhibition of dNADH oxidase activity, NuoD mutant G251A; assay type: biochemical
How it was run: as §1

[28] = molecular target: E. coli NDH-1 NuoH mutant E71A (Escherichia coli, UniProt P0AFC7+P0AFD4+P33599, E71A); assay: Inhibition of dNADH oxidase activity, NuoH mutant E71A; assay type: biochemical; settings: app IC50, 50% inhibition of the dNADH oxidase activity
[29] = molecular target: E. coli NDH-1 NuoD mutant E236D (Escherichia coli, UniProt P0AFD4+P33599, E236D); assay: Inhibition of dNADH oxidase activity, NuoD mutant E236D; assay type: biochemical
How it was run: as §1

[30] = molecular target: E. coli NDH-1 NuoD mutant R298A (Escherichia coli, UniProt P0AFD4+P33599, R298A); assay: Inhibition of dNADH oxidase activity, NuoD mutant R298A; assay type: biochemical; settings: app IC50, 50% inhibition of the dNADH oxidase activity
How it was run: as §1

[31] = molecular target: E. coli NDH-1 NuoD mutant R298K (Escherichia coli, UniProt P0AFD4+P33599, R298K); assay: Inhibition of dNADH oxidase activity, NuoD mutant R298K; assay type: biochemical
How it was run: as §1

[32] = molecular target: E. coli NDH-1 NuoD mutant R228K (Escherichia coli, UniProt P0AFD4+P33599, R228K); assay: Inhibition of dNADH oxidase activity, NuoD mutant R228K; assay type: biochemical; settings: app IC50, 50% inhibition of the dNADH oxidase activity
How it was run: as §1

Chain of E. coli NDH-1 NuoD mutant G225A (P33599 whole entry G225A): as the sequence (P33599 whole entry Y273F) above, with G225A, F273Y counted along it
Chain of E. coli NDH-1 NuoD mutant G225A (P0AFD4 whole entry): as the sequence (P0AFD4 whole entry) above
Chain of E. coli NDH-1 NuoD mutant G225A (P0AFC7 whole entry partner): as the sequence (P0AFC7 whole entry partner) above

[N-]=[N+]=Nc1ccc2ncnc(NCCc3ccc(I)cc3)c2c1 [AzQ, 6-azido-4-(4-iodophenetylamino) quinazoline]
increase in the IC50 value ([1]; NuoD mutant G225A versus wild-type): ~3 fold | increase in the IC50 value ([2]; NuoD mutant Y273F versus wild-type): ~2.5 fold | IC50 ([2]; read-out: app IC50, 50% inhibition of the dNADH oxidase activity, NuoD mutant Y273F): 2530 nM | IC50 ([3]; read-out: app IC50, 50% inhibition of the dNADH oxidase activity, NuoD mutant D325A): 1140 nM | IC50 [4]: 1130 nM | IC50 ([5]; read-out: app IC50, 50% inhibition of the dNADH oxidase activity, NuoD mutant H315R): 903 nM | decrease in the IC50 value ([6]; NuoH mutant E36D versus wild-type): 3–4 fold | decrease in the IC50 value ([7]; NuoH mutant D63E versus wild-type): 3–4 fold | IC50 ([8]; read-out: app IC50, 50% inhibition of the dNADH oxidase activity, WT, NuoD series (Table 3)): 1080 nM | IC50 ([8]; read-out: app IC50, 50% inhibition of the dNADH oxidase activity, WT, NuoH series (Table 4)): 1080 nM | IC50 [9]: 1000 nM

CCCCCCCCCCCC[C@H](O)[C@H]1CC[C@H]([C@H]2CC[C@H]([C@H](O)CCCCCCCC[C@@H](O)CC3=C[C@H](C)OC3=O)O2)O1 [squamotacin]
IC50 [10]: 2 to 10 nM | IC50 [1]: 5 nM | IC50 [11]: 2 nM | IC50 [2]: 9 nM | IC50 [12]: 5 nM | IC50 [3]: 11 nM | IC50 [13]: 10 nM | IC50 [14]: 5 nM | IC50 [5]: 4 nM | IC50 [15]: 5 nM | IC50 ([6]; app IC50, 50% inhibition of the dNADH oxidase activity, NuoH mutant E36D): 3 nM | IC50 ([7]; app IC50, 50% inhibition of the dNADH oxidase activity, NuoH mutant D63E): 4 nM | IC50 [16]: 6 nM | IC50 [17]: 4 nM | IC50 [18]: 2 nM | IC50 [19]: 4 nM | IC50 [20]: 5 nM | IC50 [21]: 2 nM | IC50 [22]: 6 nM | IC50 [23]: 5 nM | IC50 [24]: 10 nM | IC50 [25]: 2 nM | IC50 [8]: 10 nM | IC50 [26]: 8 nM | IC50 [27]: 4 nM | IC50 [28]: 3 nM | IC50 [29]: 7 nM | IC50 [30]: 2 nM | IC50 [31]: 4 nM | IC50 [32]: 3 nM
